Ratio EC50, Activity and EC50 data for five molecules are collected here from ChEMBL document CHEMBL2157875, “Design, synthesis and in vitro evaluation of a series of α-substituted phenylpropanoic acid PPARγ agonists to further investigate the stereochemistry-activity relationship” (Bioorg Med Chem, 2012).

What all share (assay type): cell-based
Assay [1] addresses PPAR delta/gamma (Homo sapiens) (UniProt P37231+Q03181). In words: Selectivity ratio of EC50 for human PPARdelta expressed in human HEK293 cells to EC50 for human PPARgamma expressed in human HEK293 cells.
Assay [2] has as its target T1, Peroxisome proliferator-activated receptor gamma (Homo sapiens) (UniProt P37231).
T1 sequence (whole entry): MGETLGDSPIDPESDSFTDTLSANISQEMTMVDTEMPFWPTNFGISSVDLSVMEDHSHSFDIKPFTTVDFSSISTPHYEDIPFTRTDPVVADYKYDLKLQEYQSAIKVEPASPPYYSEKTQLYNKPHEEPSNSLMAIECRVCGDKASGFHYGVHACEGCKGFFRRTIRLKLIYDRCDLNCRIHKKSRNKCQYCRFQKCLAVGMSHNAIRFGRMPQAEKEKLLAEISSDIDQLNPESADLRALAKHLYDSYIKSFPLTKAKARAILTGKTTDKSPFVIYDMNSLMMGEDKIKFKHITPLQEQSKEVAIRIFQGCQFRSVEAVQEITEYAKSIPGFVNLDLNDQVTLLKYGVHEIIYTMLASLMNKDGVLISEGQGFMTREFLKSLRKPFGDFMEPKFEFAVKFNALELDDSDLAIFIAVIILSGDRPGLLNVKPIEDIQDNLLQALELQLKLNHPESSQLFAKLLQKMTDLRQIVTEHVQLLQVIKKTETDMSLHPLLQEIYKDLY
In words: Transactivation of human PPARgamma expressed in human HEK293 cells assessed as concentration required for maximum activity after 16 to 20 hrs by dual luciferase beta-galactosidase reporter gene assay. In short, it runs like this:
(§1)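 HEK293 cells were grown in DMEM with 5% FBS and antibiotic-antimycotic at 37 °C in 5% CO2. They were co-transfected by calcium phosphate with 50 ng reporter, 20 ng pCMX-β-galactosidase and 15 ng of each receptor plasmid, made up to 150 ng with pGEM carrier. Ligands were added 8 h later and cells harvested about 16–20 h after. Luciferase was normalized to β-galactosidase; means of triplicates.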
On the technique in general: Reporter assays use an easily measured gene product as a stand-in for the process of interest.

Assay [3] has as its system HEK293. In words: Selectivity ratio of EC50 for human PPARalpha expressed in human HEK293 cells to EC50 for human PPARgamma expressed in human HEK293 cells.
Assay [4] concerns the target T2, Peroxisome proliferator-activated receptor gamma (Homo sapiens, UniProt P37231).
T2 sequence (P37231 whole entry): T1 sequence (whole entry)
In words: Transactivation of human PPARgamma expressed in human HEK293 cells after 16 to 20 hrs by dual luciferase beta-galactosidase reporter gene assay. In short, it runs like this:
as §1

For assay [5], the target named is T3, Peroxisome proliferator-activated receptor alpha (Homo sapiens, UniProt Q07869).
T3 sequence (Q07869 whole entry): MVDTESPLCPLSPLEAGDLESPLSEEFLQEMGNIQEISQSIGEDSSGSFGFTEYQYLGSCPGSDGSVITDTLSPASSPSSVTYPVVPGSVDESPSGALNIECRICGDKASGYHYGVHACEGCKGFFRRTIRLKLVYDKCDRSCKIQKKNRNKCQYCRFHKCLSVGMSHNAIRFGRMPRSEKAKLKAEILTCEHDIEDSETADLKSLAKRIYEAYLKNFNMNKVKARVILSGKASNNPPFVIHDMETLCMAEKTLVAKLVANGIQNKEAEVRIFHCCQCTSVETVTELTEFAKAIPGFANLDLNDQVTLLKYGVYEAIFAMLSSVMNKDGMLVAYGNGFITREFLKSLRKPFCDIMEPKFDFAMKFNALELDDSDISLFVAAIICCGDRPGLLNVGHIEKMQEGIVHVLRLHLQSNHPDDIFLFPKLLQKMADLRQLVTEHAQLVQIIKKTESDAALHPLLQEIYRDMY
In words: Transactivation of human PPARalpha expressed in human HEK293 cells after 16 to 20 hrs by dual luciferase beta-galactosidase reporter gene assay. In short, it runs like this: as §1

Assay [6] has as its target T4, Peroxisome proliferator-activated receptor delta (Homo sapiens, UniProt Q03181).
T4 sequence (Q03181 whole entry): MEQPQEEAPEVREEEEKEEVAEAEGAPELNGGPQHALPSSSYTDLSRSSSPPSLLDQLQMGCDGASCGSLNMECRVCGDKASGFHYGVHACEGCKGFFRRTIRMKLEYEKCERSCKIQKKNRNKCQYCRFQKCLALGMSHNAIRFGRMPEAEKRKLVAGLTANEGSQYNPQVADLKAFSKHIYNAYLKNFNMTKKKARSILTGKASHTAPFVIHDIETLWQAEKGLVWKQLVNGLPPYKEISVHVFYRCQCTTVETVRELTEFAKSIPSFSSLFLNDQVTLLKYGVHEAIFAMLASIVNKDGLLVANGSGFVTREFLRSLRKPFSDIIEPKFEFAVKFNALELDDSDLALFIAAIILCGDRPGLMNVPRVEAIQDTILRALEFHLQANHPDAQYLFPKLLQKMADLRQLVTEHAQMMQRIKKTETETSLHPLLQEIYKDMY
In words: Transactivation of human PPARdelta expressed in human HEK293 cells after 16 to 20 hrs by dual luciferase beta-galactosidase reporter gene assay. The gist of the method:
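HEK293 cells grown in DMEM with 5% FBS and antibiotic-antimycotic at 37 °C, 5% CO₂. Calcium phosphate cotransfection per well of 50 ng reporter, 20 ng pCMX-β-galactosidase, 15 ng receptor expression plasmid, pGEM carrier to 150 ng. Ligands added 8 h post-transfection, cells harvested ~16–20 h later. Luciferase normalised to β-galactosidase; means of triplicates.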

In the case of `CCCOc1ccc(C[C@H](CC2CCCCC2)C(=O)O)cc1CNC(=O)c1ccc(C23CC4CC(CC(C4)C2)C3)cc1`, the Ratio EC50 in assay [1] and in assay [3] was 240 each time. Moreover, the Activity in assay [2] turned out to be 1 µM. Further, the EC50 (as a rule, the midpoint of the concentration-response curve) in assay [4] was 22 nM.

For the molecule `CCCOc1ccc(C[C@H](CCc2ccccc2)C(=O)O)cc1CNC(=O)c1ccc(C23CC4CC(CC(C4)C2)C3)cc1`, the Ratio EC50 in assay [1] and in assay [3] was 50 each time. In assay [2], the Activity is 0.05 µM. For the same molecule, the figures for the EC50 in assay [5] and in assay [4] were 770 nM and 9.2 nM, respectively.

Regarding `CCCOc1ccc(C[C@H](CC)C(=O)O)cc1CNC(=O)c1ccc(C23CC4CC(CC(C4)C2)C3)cc1`, in assay [6], the midpoint of the response, the EC50, lay at 130 nM.

In the case of `CCCOc1ccc(C[C@@H](CC2CCCCC2)C(=O)O)cc1CNC(=O)c1ccc(C23CC4CC(CC(C4)C2)C3)cc1`, the Ratio EC50 in assay [1] and in assay [3] was 240 each time. Besides, the Activity in assay [2] was found to be 1 µM. For the same molecule, in assay [4], the EC50 is 12 nM.

On to `CCCOc1ccc(C[C@@H](CCc2ccccc2)C(=O)O)cc1CNC(=O)c1ccc(C23CC4CC(CC(C4)C2)C3)cc1`, for which the Ratio EC50 in assay [1] and in assay [3] was 50 each time. In addition, in assay [2], the Activity is 1 µM. Also, the EC50 in assay [5] was determined as 1760 nM; in assay [4] it was 34 nM.
